Molecular target: Sodium-dependent noradrenaline transporter (Homo sapiens, UniProt P23975)
Assay: Displacement of [3H]nisoxetine from human NET expressed in CHO cells after 120 mins by scintillation counting
In short: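 Membranes from hNET-transfected CHO cells (20 μg protein) incubated 120 min at 4 °C with 1 nM [3H]nisoxetine in 50 mM Tris-HCl pH 7.4, 120 mM NaCl, 5 mM KCl. Nonspecific binding defined with 1 μM desipramine. Filtered on PEI-soaked GF/B and counted.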

Chain of Sodium-dependent noradrenaline transporter (P23975 whole entry): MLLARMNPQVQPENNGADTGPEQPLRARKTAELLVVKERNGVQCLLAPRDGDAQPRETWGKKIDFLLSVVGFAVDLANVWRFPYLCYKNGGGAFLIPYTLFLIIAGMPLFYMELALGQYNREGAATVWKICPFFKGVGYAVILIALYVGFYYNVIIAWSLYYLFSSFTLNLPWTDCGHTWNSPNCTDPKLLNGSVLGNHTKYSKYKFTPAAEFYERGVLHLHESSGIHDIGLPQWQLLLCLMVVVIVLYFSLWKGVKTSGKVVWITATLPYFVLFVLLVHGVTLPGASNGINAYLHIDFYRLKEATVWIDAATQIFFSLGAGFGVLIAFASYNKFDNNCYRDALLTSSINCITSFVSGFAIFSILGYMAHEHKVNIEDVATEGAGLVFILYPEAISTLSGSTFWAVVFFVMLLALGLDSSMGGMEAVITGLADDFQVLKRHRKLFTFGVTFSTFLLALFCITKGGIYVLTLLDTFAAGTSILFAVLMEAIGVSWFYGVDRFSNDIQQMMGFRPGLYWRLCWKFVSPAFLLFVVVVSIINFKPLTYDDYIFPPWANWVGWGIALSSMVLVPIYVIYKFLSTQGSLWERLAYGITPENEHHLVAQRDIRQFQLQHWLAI

CN(C)C1CC=C(c2c[nH]c3ccc(N=C(N)c4cccs4)cc23)CC1 (stereo unspecified)
IC50: 550 nM
